Reference: PubChem BioAssay
Unmarked numbers belong to inactive results. Inconclusive results are not listed. Activity calls are given as the source filed them.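 How the source made its calls, unless noted: active means growth inhibition above 25% in both replicates, a cutoff set 3 SD above the mean; inconclusive means above 25% in only one replicate; inactive means the rest.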

Key:
[1] = OD615 S. cerevisiae growth inhibition, permissive medium, pilot counter-assay, permissive growth control for S. cerevisiae lifespan shortening project (AID 705); conditions: OD615, 24 h, at 10 µM, hits give high values
Procedure, shortened: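 System: Engineered DeaD yeast | Buffer or medium: SC raffinose/galactose permissive medium | Doses: 10 µM single dose, 0.25% DMSO | Times: 24 h exposure, 30 °C | Measured by: OD615 turbidity read | Read-out: Yeast growth inhibition indicated by reduced 24 h OD615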

[2] = Restrictive medium S. cerevisiae growth inhibition, OD615, pilot screen of yeast lifespan reduction project, restrictive growth control (AID 706;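 active means growth inhibition above a set limit, 3 SD over mean compound inhibition, in both replicates, cut at about 43% in these data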;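 further: modified DeaD lifespan yeast strain shifted to restrictive glucose medium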); conditions: OD615, 48 h, at 10 µM, hits give high values
Procedure, shortened: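 Assay system: engineered S. cerevisiae DeaD strain; Buffer or medium: CSMM-D glucose medium; Dosing: 10 µM compound, 0.25% DMSO; Times: cell pre-growth 4 h, compound exposure 48 h, 30 °C; Detection: absorbance (optical density) measured at 615 nm.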

[3] = viability gain of MRP-1-high H69AR cells under doxorubicin, pilot screen, MRP-1 activator project, CellTiter-Glo, duplicate (AID 807;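 active means viability increase at or above a cutoff of the median across tested compounds plus 3 SD, cut at about 8.5% in these data, passing the limit was not always enough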;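 further: compound pretreatment 18-22 h then 72 h combined with doxorubicin; 0% = doxorubicin alone and 100% = vehicle without doxorubicin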); conditions: H69AR viability with doxorubicin, CellTiter-Glo luminescence; at 10 µM; hits give high values
[4] = growth suppression of beta-catenin knockout HCT116, pilot screen, human colon tumor cells (AID 823;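 active means cell viability at or below a set limit in both duplicate runs, the limit being the all-compound median minus 4 SD, cut at about 23% in these data, passing the limit was not always enough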;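 further: 0% = wells killed by 20 µM Hyamine and 100% = untreated DMSO cell wells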); conditions: CellTiter-Glo, 60 h, at 10 µM, hits give low values
[5] = inhibitors of the yeast RAM network, pilot screen, dse1pr::URA3 reporter, 5-FOA selection (AID 869;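 active means inhibition over a set limit, the all-compound mean plus 3 SD, in both replicate runs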;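 further: 0% = DMSO wells with no growth and 100% = 10 µM 1-NA-PP1 with full growth; RAM network block rescues cells from 5-FOA so hits raise OD615 growth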); conditions: S. cerevisiae dse1pr::URA3 5-FOA growth, OD615, 2 d, at 10 µM, hits give high values
[6] = RAM signaling pathway blockade in yeast – S. cerevisiae, Pdr1DBD-CYC8 efflux-inhibited sensitized strain, primary screen (AID 1298;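 active means RAM network inhibition above 8.4% in each of two replicates, 3 SD over the compound average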;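 further: 0% = DMSO untreated cells without growth and 100% = 10 µM 1-NA-PP1 full growth; higher means more yeast growth rescued from 5-FOA killing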); conditions: S. cerevisiae cbk1-as DSE1-URA3 strain, 5-FOA growth OD615, 2 d; at 50 µM; hits give high values
[7] = growth suppression of PTEN-deleted HCT116, pilot screen, cell-based, HCT116 clonal line, CellTiter-Glo (AID 824;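 active means viability at or below 27.92% in each of two runs, the all-compound median minus 4 SD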;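 further: 0% = 20 µM Hyamine control and 100% = vehicle cell control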); conditions: 60 h, at 10 µM, hits give low values

Structure (SMILES)	growth inhibition [1]	growth inhibition [2]	viability increase [3] [%]	viability [4] [%]	inhibition [5]	RAM network inhibition [6] [%]	viability [7] [%]
CCOC(=O)c1cncn1C(C)c1ccccc1 (stereo not drawn)	-15.6%	1.2%	-2.02	102	0.145%	3.01	
COc1cc(CC2C(=O)N(C)C(=O)N(C)C2=O)ccc1OCc1ccccc1	-12.6%	-5.52%	0.67	96.9	0.87%	5.72	95.8
COc1cc2c(cc1OC)-c1c(OC)c(OC)cc3c1C(C2)N(C)CC3 (stereo not drawn)	-13.1%	1.99%	-3.02	73.6	-0.365%	6.23	61.6
CCCCCCn1c(=O)c(C(=O)Nc2ccncc2)c(O)c2ccccc21	93.5% (active)	97.4% (active)	-7.48		-0.885% [strain carries analog-sensitive mutant Cbk1 kinase]	-1.58	
CN(C)C1(c2nnnn2-c2ccc(Cl)cc2)CCCCC1	-14.4%	-18.1%	0.76	86.2	2.52%	3.64	76.3
COc1cccc(N2C(=O)CC(=O)NC2=O)c1	-5.82%	-6.37%	-0.55		1.5%	1.99	108
Cc1ccnc(-n2c(C)nc3ccccc3c2=O)c1	-1.76%	-3.79%	-2.48	90.8	0.27%	-0.81	90.7
COc1ccc(C2C(C(=O)N3CCC4(CC3)OCCO4)CC(=O)N2c2ccc(OC)cc2)cc1 (stereo not drawn)	-8.58%	-2.57%	-3.2		1%	5.09	103
CC1(C)CC(n2[nH]c(=O)c3c2NC(=O)CSC3c2ccc(F)cc2)CCO1 (stereo not drawn)	-12.3%	-25.8%	-2.67	95.8	-0.28%	4.89	
CN1CCN(c2ccc(NC(=O)C(C)(C)C)cc2)CC1	-17.9%	6%	-1.56	94.8	1.54%	5.29	
